# An excerpt weighted towards active compounds, which were near 3.6% of everything screened.
# GRIN3A LBD mod: binders of NR3A ligand-binding domain, primary screen, biophysical, differential scanning fluorimetry, uHTS. AID 1259313, 2017. Tm shift relative to glycine control, % at 25 µM. 340,000 compounds, 2.5% hits. Glutamate receptor ionotropic, NMDA 3A (GRIN3A) ligand-binding domain. NR3A LBD differential scanning fluorimetry, Tm shift; 0% = protein alone, 100% = glycine-bound protein;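 active = melting temperature shift of at least 10% of the positive control shift, at one fixed dose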
# UCH37 inh: inhibitors of human UCH37 deubiquitinase, primary screen, biochemical, Ub-AMC cleavage, fluorescence. Ubiquitin carboxyl-terminal hydrolase isozyme L5 (Homo sapiens), Q9Y5K5. purified proteasome/UCH37. inhibition, % (concentration not given with the values). 330,000 compounds, 0.33% hits. AID 588478, 2011;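 active = mean inhibition over replicate wells above about 20%, limit read from the data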
# Target sequence (Q9Y5K5 whole entry, looked up): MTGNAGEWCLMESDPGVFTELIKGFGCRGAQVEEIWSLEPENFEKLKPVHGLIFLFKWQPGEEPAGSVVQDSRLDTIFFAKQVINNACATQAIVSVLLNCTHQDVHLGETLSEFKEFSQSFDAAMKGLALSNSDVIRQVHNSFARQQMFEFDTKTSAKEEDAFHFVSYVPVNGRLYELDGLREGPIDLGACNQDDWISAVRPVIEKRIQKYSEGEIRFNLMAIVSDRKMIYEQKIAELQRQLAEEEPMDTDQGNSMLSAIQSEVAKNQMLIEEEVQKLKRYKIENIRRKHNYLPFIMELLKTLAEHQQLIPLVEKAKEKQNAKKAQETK
#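 Test system – human UCH37 enzyme supplied as purified proteasome complex · Incubation – 30 min preincubation with enzyme, 25 min cleavage at room temperature · Detection – AMC fluorescence from Ub-AMC cleavage, excitation 355 nm, emission 460 nm · Benchmarks – no-proteasome wells (full inhibition) and compound-free wells (no inhibition)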
# ATG4B inhibitor: ATG4B protease inhibitors, primary screen, biochemical, fluorescence, uHTS. ATG4B cleavage of LC3-PLA2, NBD-HPC fluorescence, 1 h. 340,000 compounds, 0.51% hits. inhibition, % at 8.33 µM. Cysteine protease ATG4B (Homo sapiens), Q9Y4P1; in the data active = inhibition above about 40%
# SENP1 inh: human SENP1 catalytic domain inhibitors, primary screen, biochemical, FRET, uHTS; Sentrin-specific protease 1 (Homo sapiens), Q9P0U3; recombinant SENP1 catalytic domain, CyPet-SUMO1-YPet FRET cleavage; inhibition, % at 10 µM; 360,000 compounds, 0.21% hits; AID 624204, 2012;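 active = inhibition at least 30% at 10 µM, raw YFP signal under a set limit, fluorescence ratio 0.5 to 1.5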
# Target sequence (Q9P0U3 419-644 limits assumed): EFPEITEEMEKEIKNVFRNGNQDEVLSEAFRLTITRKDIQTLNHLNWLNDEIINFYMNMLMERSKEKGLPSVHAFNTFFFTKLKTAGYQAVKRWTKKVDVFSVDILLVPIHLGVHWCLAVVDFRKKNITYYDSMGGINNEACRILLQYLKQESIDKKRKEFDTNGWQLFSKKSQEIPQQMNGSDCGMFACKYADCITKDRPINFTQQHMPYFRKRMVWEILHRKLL
#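 Compound: 10 µM single point, 0.5% DMSO; Test system: hSENP1 catalytic domain, recombinant; Timing: 50 min reaction at room temperature; Technique: FRET, CFP and YFP emission; Control set: no-enzyme wells low, DMSO-plus-enzyme wells high control.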
# NadD inh: inhibitors of S. aureus NadD, primary screen, biochemical, colorimetric, uHTS; purified NadD enzyme, colorimetric absorbance read-out; inhibition, % at 20 µM; 360,000 compounds, 0.78% hits; in the data active = inhibition above about 26%
# Hits are given with their value; . = inactive; / = no result given.
SMILES,GRIN3A LBD mod,UCH37 inh,ATG4B inhibitor,SENP1 inh,NadD inh
N#CC(C(=O)Nc1cccc(Cl)c1)=C1Nc2ccccc2N1,10,.,.,.,.
O=C(NCc1ccncc1)C(=O)NN=Cc1ccccn1,/,.,/,/,/
C#CCOCCOCCOCCNc1nc(N2CCN(C(=O)[C@H](Cc3ccc(O)cc3)n3cc([C@@H](N)C(C)CC)nn3)CC2)nc(N2CCN(C(=O)[C@H](Cc3cc4ccccc4[nH]3)n3cc([C@@H](N)C(C)CC)nn3)CC2)n1 (stereo not given in full),.,.,.,.,33.8
COc1ccccc1N1CCN(N=C/C=C/c2ccccc2[N+](=O)[O-])CC1,/,.,/,/,/
CC(=O)Nc1ccc2c(c1)Cc1cc(N3C(=O)C=CC3=O)ccc1-2,24.0,.,.,.,.
O=[N+]([O-])c1ccc(C=NNc2nc(N3CCCCC3)nc(N3CCCCC3)n2)cc1,/,.,/,/,/
CCOc1cccc(C=NN2CCN(c3ccc(Cl)cc3)CC2)c1O,/,.,/,/,/
CC(=NNC(=O)c1nnn(-c2nonc2N)c1-c1ccccc1)c1ccco1,/,.,/,/,/
O=C(NN=Cc1ccc(OCCCF)cc1)c1cc(OCC(F)(F)F)ccc1OCC(F)(F)F,/,.,/,/,/
O=C(CC(=O)c1ccccc1)Nc1ccc([N+](=O)[O-])cc1,19.6,.,.,.,.
Cc1ccc(C(C)C)c(OCc2ccc(C(=O)NN=Cc3ccc(O)cc3O)cc2)c1,/,.,/,/,/
CCCOc1ccc(/C=N/NC(=S)Nc2ccccc2[N+](=O)[O-])c(O)c1,12,/,.,/,/
O=C(COC(=O)c1cccs1)Nc1cccc(S(=O)(=O)NC2=NCCCCC2)c1,.,.,.,.,.
C/C=C/c1ccc(OCCCCOc2ccccc2C(C)=O)c(OC)c1,17.8,.,.,.,.
NC(=NOC(=O)c1ccc2ccccc2c1)c1cccc([N+](=O)[O-])c1,/,.,/,/,/
COC(CNS(=O)(=O)c1ccc(Cl)cc1)c1ccccc1 (stereo not given),.,.,.,.,.
O=C(Nc1ccc(-c2cn3ccsc3n2)cc1)c1ccc(F)c(S(=O)(=O)N2CCOCC2)c1,25.2,.,.,.,.
COc1ccc(N(CC(=O)NN=Cc2cccc(OC)c2OC)S(=O)(=O)c2ccccc2)cc1,/,.,/,/,/
COc1ccccc1NC(=O)C(=NOCc1ccc(F)cc1)C(C)=O,/,.,/,/,/
O=C(N/N=C/c1ccco1)c1cc(-c2cccc(Br)c2)nc2ccccc12,11.8,/,.,.,.
CC(CC1CC(COCCC(C)C)OC1=O)=NNC(N)=S (stereo not given),/,.,/,/,/
Cc1ccc2nc(NCc3ccccc3)c(C=O)c(=O)n2c1,14,/,.,.,.
O=C(N/N=C/c1ccc(-c2cccc([N+](=O)[O-])c2)o1)c1ccccc1O,19,/,.,.,.
Cc1cc(C)cc(NS(=O)(=O)c2ccc3[nH]cc(C(=O)N4CCc5ccccc54)c(=O)c3c2)c1,13.3,.,.,.,.
O=[N+]([O-])c1ccc(NN=Cc2ccc(O)cc2O)nc1,27,.,.,.,.
SMILES,GRIN3A LBD mod,UCH37 inh,ATG4B inhibitor,SENP1 inh,NadD inh
CCCOc1ccc(C(=O)Nc2ccc(NC(=O)c3cccs3)cc2)cc1,13.8,.,.,.,.
CN(C)CCCNCCCNC(=O)C(=NO)c1ccccc1,/,.,/,/,/
O=[N+]([O-])c1ccc(/C=N/NC(=S)Nc2ccc(Cl)cc2Cl)s1,11,/,.,.,.
O=C(NN=Cc1ccc([N+](=O)[O-])o1)c1cncc(Br)c1,/,.,/,/,/
CC1=C(C(=O)OCc2ccccc2)C(c2ccccc2Cl)NC(=O)N1CCCCCC(=O)O (stereo not given),.,.,.,.,.
Cc1cccc(NN=C(C=NN)C(=O)c2ccc(Br)cc2)c1,/,.,/,/,/
COc1ccc(OC)c(NC(=O)c2cc(-c3ccc(C)cc3O)n[nH]2)c1,27.7,.,.,.,.
O=C(NN=Cc1cc([N+](=O)[O-])ccc1O)c1c[nH]c2ccccc12,/,.,/,/,/
O=C(N/N=C/c1ccc(-c2cccc(C(F)(F)F)c2)o1)c1ccccc1O,20,/,.,.,.
CCOC(=O)c1[nH]c(C)c(/C(O)=C2\C(=O)C(=O)N(CCCn3ccnc3)C2c2ccncc2)c1C (stereo not given),.,.,.,.,.
CCOc1cc(C=NNC(=O)CN2CCOCC2)ccc1OCc1ccc(F)cc1,/,.,/,/,/
CC(Cc1ccccc1)N/C=C1/CC(=O)NC1=O (stereo not given),14,.,.,.,.
O=C(CCN1C(=O)c2ccccc2C1=O)Nc1ccc(-c2nc3ccccc3s2)cc1,.,.,.,.,.
O=C(CN1CCN(Cc2ccccc2)CC1)NN=Cc1ccco1,/,.,/,/,/
O=C(COc1ccccc1)Nc1ccc([N+](=O)[O-])cc1,.,.,.,.,.
NNC(=O)c1cccc(COc2ccccc2Br)c1,.,.,.,.,.
CN(C)C=NC(=S)Nc1ccccc1Cl,/,.,/,/,/
O=c1c(N=Nc2ccc(O)cc2)c(-c2ccccc2)[nH]n1-c1ccc([N+](=O)[O-])cc1,.,/,.,.,40
COc1ccc(C(c2nnnn2C2CCCC2)N2CCN(C3CCCC3)CC2)cc1OC (stereo not given),11,.,.,.,.
O=C(NCCC(=O)N1CCNC1=O)OCc1ccccc1,14,.,.,.,.
O=C(NCc1cccnc1)c1ccc(COc2ccccc2Br)cc1,.,.,.,.,.
NC(=O)c1ncn([C@@H]2O[C@H](CNCc3cnc(N4CCOCC4)nc3)[C@@H](O)[C@H]2O)n1,13,/,.,.,.
CCOC(=O)C[C@H]1c2ccccc2S(=O)(=O)N1Cc1ccc(Cl)cc1,13,.,.,.,.
CC(=NNC(=O)c1ccoc1C)c1cccc(NC(=O)C2CC2)c1,/,.,/,/,/
Cc1cc(C)c(CSc2ncc(-c3ccc([N+](=O)[O-])cc3)[nH]2)c(C)c1,12,.,.,.,.
SMILES,GRIN3A LBD mod,UCH37 inh,ATG4B inhibitor,SENP1 inh,NadD inh
COC(=O)c1ccc(C=NNC(=S)NC(C)C)cc1,/,.,/,/,/
O=S(=O)(Nc1ccccn1)c1cccc(S(=O)(=O)c2ccc(Br)cc2)c1,13.5,.,.,.,.
CCOC(=O)C1CCN(C(=O)COC(=O)/C=C/c2cccc(OC)c2OC)CC1,15,.,.,.,.
CCOc1ccc(N/C=C/C(=O)c2ccc3ccccc3c2)c([N+](=O)[O-])c1,37,.,.,.,.
O=C(CCN1C(=O)/C(=C\c2cccs2)SC1=S)Nc1nccs1,.,.,.,.,.
Cn1cnc(S(=O)(=O)Nc2ccc(Cl)c(C(F)(F)F)c2)c1,14,.,.,.,.
CCOC(=O)c1cc(-c2cccc([N+](=O)[O-])c2)n[nH]1,33,.,.,.,.
N#CC(c1ccc(Cl)cc1)c1ncc(C(F)(F)F)cc1Cl (stereo not given),13.8,.,.,.,.
COc1ccc(NC(=O)Nc2nc3ccccc3s2)cc1,28,.,.,.,.
C=CCNC(=O)c1ccc(-c2nc(-c3ccccc3)cs2)cc1,.,.,.,.,.

# Bioassay records: PubChem BioAssay, several laboratories
